Converted amounts (≈) assume the structure as drawn. The source made the active and inactive calls. No cut-off for these calls is given here.
How the values were obtained:
[1] = test system: Staphylococcus aureus; experiment: Antibacterial activity against methicillin-resistant Staphylococcus aureus isolate CBD 635 at 50 ug per disc by Kirby-Bauer disc diffusion assay; type: functional; settings: read-out: DIZ
In short: (§1)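 Kirby-Bauer disk diffusion with 50 µg compound per 6 mm paper disk. Organisms were grown and plated by an earlier method. The zone-of-inhibition diameter was recorded to the nearest mm and averaged over three independent experiments. No zone was reported as 6 mm, the disk diameter.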

[2] = test system: Staphylococcus aureus; experiment: Antibacterial activity against methicillin-resistant Staphylococcus aureus isolate CBD 635; type: functional
In short: (§2)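 MIC against S. aureus strains was run by an earlier published procedure, tested in triplicate. Values were averaged and expressed as µg/ml of compound.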

[3] = test system: Staphylococcus aureus; experiment: Antibacterial activity against methicillin-susceptible Staphylococcus aureus SH1000; type: functional
In short: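 MIC in µg/ml, tested in triplicate and averaged, with ciprofloxacin as positive control.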

[4] = test system: Staphylococcus aureus; experiment: Antibacterial activity against methicillin-resistant Staphylococcus aureus ATCC 43300; type: functional; in short: as §2
[5] = test system: Staphylococcus aureus; experiment: Antibacterial activity against methicillin-susceptible Staphylococcus aureus SH1000 at MIC by serial dilution method; type: functional
In short: (§3)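 Tryptic soy agar contained compound at 1x, 1.5x, 2.0x or 2.5x the measured MSSA MIC. Cells from 1 ml of an overnight MSSA broth culture were pelleted, resuspended in 100 µl TSB and spread with glass beads. Inoculum cfu was counted by serial dilution onto drug-free agar. Total colonies from at least 3 replicates are reported; frequency is colonies divided by total inoculum.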

[6] = test system: Staphylococcus aureus; experiment: Antibacterial activity against methicillin-susceptible Staphylococcus aureus SH1000 at 1.5 fold MIC by serial dilution method; type: functional; in short: as §3
[7] = test system: Staphylococcus aureus; experiment: Antibacterial activity against methicillin-susceptible Staphylococcus aureus SH1000 at 2 fold MIC by serial dilution method; type: functional; in short: as §3
[8] = test system: Staphylococcus aureus; experiment: Antibacterial activity against methicillin-susceptible Staphylococcus aureus SH1000 at 2.5 fold MIC by serial dilution method; type: functional; in short: as §3
[9] = test system: Bacillus anthracis; experiment: Antibacterial activity against Bacillus anthracis sterne at 50 ug per disc by Kirby-Bauer disc diffusion assay; type: functional; settings: read-out: DIZ; in short: as §1
[10] = test system: Enterococcus faecalis; experiment: Antibacterial activity against Enterococcus faecalis DS16 at 50 ug per disc by Kirby-Bauer disc diffusion assay; type: functional; settings: read-out: DIZ
In short: (§4)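 Disks carried 50 µg of compound. Zone diameter was measured to the nearest mm and averaged over three independent experiments. A value of 6 mm, the disk diameter, was recorded where no inhibition was seen.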

[11] = Antibacterial activity against Bartonella henselae ATCC 49882 at 20 ug per disc after 7 days by Kirby-Bauer disc diffusion assay; type: functional, Bartonella henselae str. Houston-1; settings: ATCC 49882, 168 h, read-out: DIZ
In short: (§5)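 Each paper disk was loaded with 20 µl of a 1 mg/ml solution, dried for 20 min and stored desiccated at 4 °C. Growth from 4-day plates was suspended in heart infusion broth to McFarland 2.0 and swabbed onto chocolate agar (heart infusion agar base with 5% bovine hemoglobin). Plates were incubated 1 week at 37 °C in 5% CO2. Zone diameter was read to the nearest mm, in triplicate and averaged.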

[12] = test system: Bartonella quintana; experiment: Antibacterial activity against Bartonella quintana ATCC VR358 at 20 ug per disc after 7 days by Kirby-Bauer disc diffusion assay; type: functional; settings: ATCC VR358, 168 h, read-out: DIZ; in short: as §5
[13] = test system: Bartonella elizabethae; experiment: Antibacterial activity against Bartonella elizabethae F9251 at 20 ug per disc after 7 days by Kirby-Bauer disc diffusion assay; type: functional; settings: F9251, 168 h, read-out: DIZ; in short: as §5
[14] = Antibacterial activity against Bartonella henselae Houston-1 infected in human HMEC1 cells assessed as intracellular bacterial load at 1 ug/mL incubated for 96 hrs followed by compound washout measured after 7 days relative to control; type: functional, Bartonella henselae str. Houston-1
In short: (§6)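 HMEC-1 cells grown in MCDB131 with 10% FBS, EGF and hydrocortisone were infected with B. henselae Houston-1 at MOI 100 for 4 h. Extracellular bacteria were killed with gentamicin (200 µg/ml, 1 h), then compound was added at 0.1 or 1.0 µg/ml for 96 h. After washing, cells were lysed with 0.1% saponin and lysates plated on chocolate agar for 7 days. CFU are given as a percentage of the media-only control.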

[15] = Antibacterial activity against Bartonella henselae Houston-1 infected in human HMEC1 cells assessed as intracellular bacterial load at 0.1 ug/mL incubated for 96 hrs followed by compound washout measured after 7 days relative to control; type: functional, Bartonella henselae str. Houston-1; in short: as §6
[16] = test system: Escherichia coli; experiment: Antibacterial activity against Escherichia coli DH5alpha at 50 ug per disc by Kirby-Bauer disc diffusion assay; type: functional; settings: DH5[alpha], read-out: DIZ; in short: as §4
[17] = test system: Escherichia coli; experiment: Inhibition of Escherichia coli DNA gyrase-mediated formation of supercoiled form of pUC19 at 1 to 100 ug/mL by gel electrophoresis
In short: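 Relaxed circular pUC19 was incubated with purified E. coli DNA gyrase and compound for 1 h at 37 °C. Relaxed and supercoiled DNA were resolved and quantified by gel electrophoresis.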

[18] = test system: Bartonella vinsonii; experiment: Antibacterial activity against Bartonella vinsonii ATCC VR152 at 20 ug per disc after 7 days by Kirby-Bauer disc diffusion assay; type: functional; settings: ATCC VR152, 168 h, read-out: DIZ; in short: as §5
[19] = Antibacterial activity against Bartonella henselae ATCC 49882 after 7 days by agar dilution method; type: functional, Bartonella henselae str. Houston-1; settings: ATCC 49882, 168 h
In short: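 Agar dilution on chocolate agar containing compound at 10.0, 1.0 and 0.1 µg/ml, with 2-fold steps at and below 1.0 µg/ml for compounds active there. Controls were DMSO-only and drug-free plates. 25 µl of a McFarland 2.0 suspension in heart infusion broth was spotted and incubated 7 days at 37 °C in 5% CO2. Growth was scored +/− on duplicate plates; triplicate results were averaged.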

Structure (SMILES)	zone of inhibition at 50 µg/disc [1]	MIC [2]	MIC [3]	MIC [4]	CFU/ml [6]	CFU/ml [7]	CFU/ml [8]	zone of inhibition at 50 µg/disc [9]	zone of inhibition at 50 µg/disc [10]	zone of inhibition at 20 µg/disc [11]	zone of inhibition at 20 µg/disc [12]	zone of inhibition at 20 µg/disc [13]	Activity [14]	Activity [15]	zone of inhibition at 50 µg/disc [16]	zone of inhibition at 20 µg/disc [18]	MIC [19]	Activity [5]	other results
CC(=O)N1CCN(c2cc3c(cc2F)c(=O)c(C(=O)O)cn3C2CC2)CC1	24 mm	> 100 µg/mL	10 µg/mL (≈ 26.8 µM)	10 µg/mL (≈ 26.8 µM)	41	101	0	89 mm	48 mm	52 mm	6 mm	58 mm	<=10%	54%	60 mm	–	–	–	CFU/ml [5]: 90; gyrase inhibition (active/inactive) [17]: Active
CCC(C)(C)C(=O)N1CCN(c2cc3c(cc2F)c(=O)c(C(=O)O)cn3C2CC2)CC1	31 mm	> 100 µg/mL	5 µg/mL (≈ 11.6 µM)	1 µg/mL (≈ 2.33 µM)	–	–	–	57 mm	45 mm	41 mm	27 mm	32 mm	<=10%	54%	38 mm	33 mm	0.5 µg/mL (≈ 1.16 µM)	–	–
CCCC(C)C(=O)N1CCN(c2cc3c(cc2F)c(=O)c(C(=O)O)cn3C2CC2)CC1 (configuration not stated)	33 mm	> 100 µg/mL	10 µg/mL (≈ 23.3 µM)	1 µg/mL (≈ 2.33 µM)	7	4	0	67 mm	33 mm	37 mm	24 mm	32 mm	–	–	33 mm	30 mm	0.8 µg/mL (≈ 1.86 µM)	inactive	–
CC(C)CC(=O)N1CCN(c2cc3c(cc2F)c(=O)c(C(=O)O)cn3C2CC2)CC1	28 mm	> 100 µg/mL	> 100 µg/mL	> 100 µg/mL	–	–	–	70 mm	32 mm	62 mm	36 mm	37 mm	<=10%	32%	36 mm	40 mm	0.2 µg/mL (≈ 0.481 µM)	–	–
CCCCCCCCCC(=O)N1CCN(c2cc3c(cc2F)c(=O)c(C(=O)O)cn3C2CC2)CC1	34 mm	> 100 µg/mL	10 µg/mL (≈ 20.6 µM)	10 µg/mL (≈ 20.6 µM)	–	–	–	6 mm	6 mm	10 mm	11 mm	9 mm	–	–	6 mm	9 mm	5 µg/mL (≈ 10.3 µM)	inactive	Activity [6]: inactive; Activity [7]: inactive; Activity [8]: inactive
